Measured values taken from ChEMBL document CHEMBL2321702, “Synthesis and antimalarial efficacy of two-carbon-linked, artemisinin-derived trioxane dimers in combination with known antimalarial drugs” (J Med Chem, 2013).

Key:
Plasmodium berghei [1] = test: Antimalarial activity against Plasmodium berghei ANKA infected in C57BL/6J mouse assessed as suppression of blood parasitemia level at 6 mg/kg, po measured on day 3 relative to vehicle-treated control in presence of mef-HCl; type: functional
How it was run: (§1)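 Male C57BL/6J mice (5 weeks old, about 20 g; four per group) were infected with P. berghei ANKA (2×10^7 parasitized erythrocytes). After 24 h, each received a single 200 μL oral gavage of trioxane 6 mg/kg plus mefloquine hydrochloride 18 mg/kg in 7:3 Tween:EtOH diluted with water. Blood parasitemia was read on day 3, and survival was followed to day 60 against untreated mice.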

Plasmodium berghei [2] = test: Antimalarial activity against Plasmodium berghei ANKA infected in C57BL/6J mouse assessed as average survival time at 6 mg/kg, po in presence of lumefantrine (reference value: 8.8 days); type: functional
How it was run: (§2)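 P. berghei ANKA infection (2×10^7 parasitized erythrocytes) in male C57BL/6J mice, four per group. A single oral dose was given 24 h post-infection: trioxane 6 mg/kg plus lumefantrine 18 mg/kg. Day-3 blood parasitemia was compared with vehicle mice, and survival was tracked up to 60 days.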

Plasmodium berghei [3] = test: Antimalarial activity against Plasmodium berghei ANKA infected in C57BL/6J mouse assessed as average survival time at 150 mg/kg, po (reference value: 8.8 days); type: functional
How it was run: (§3)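 Single-dose oral monotherapy without adjuvant, at 120 or 150 mg/kg, given by gavage 24 h after infecting male C57BL/6J mice (four per group) with 2×10^7 P. berghei ANKA-parasitized erythrocytes. Blood parasitemia was measured on day 3 relative to vehicle controls. Survival was recorded over a 60-day study.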

Plasmodium berghei [4] = test: Antimalarial activity against Plasmodium berghei ANKA infected in C57BL/6J mouse assessed as average survival time at 6 mg/kg, po in presence of mefloquine (reference value: 8.8 days); type: functional; how it was run: as §1
Plasmodium berghei [5] = test: Antimalarial activity against Plasmodium berghei ANKA infected in C57BL/6J mouse assessed as suppression of blood parasitemia level at 120 mg/kg, po measured on day 3 relative to vehicle-treated control; type: functional; how it was run: as §3
Plasmodium berghei [6] = test: Antimalarial activity against Plasmodium berghei ANKA infected in C57BL/6J mouse assessed as suppression of blood parasitemia level at 6 mg/kg, po measured on day 3 relative to vehicle-treated control in presence of lumefantrine; type: functional; how it was run: as §2
Plasmodium berghei [7] = test: Antimalarial activity against Plasmodium berghei ANKA infected in C57BL/6J mouse assessed as suppression of blood parasitemia level at 150 mg/kg, po measured on day 3 relative to vehicle-treated control; type: functional; how it was run: as §3
Plasmodium berghei [8] = test: Antimalarial activity against Plasmodium berghei ANKA infected in C57BL/6J mouse assessed as average survival time at 6 mg/kg, po in presence of Mef-HCl (reference value: 7.3 days); type: functional; how it was run: as §1
Plasmodium berghei [9] = test: Antimalarial activity against Plasmodium berghei ANKA infected in C57BL/6J mouse assessed as suppression of blood parasitemia level at 6 mg/kg, po measured on day 3 relative to vehicle-treated control in presence of mefloquine; type: functional; how it was run: as §1
Plasmodium berghei [10] = test: Antimalarial activity against Plasmodium berghei ANKA infected in C57BL/6J mouse assessed as average survival time at 120 mg/kg, po (reference value: 7.3 days); type: functional; how it was run: as §3
Mus musculus = test: Toxicity in po dosed C57BL/6J mouse infected with Plasmodium berghei ANKA assessed as average body weight gain measured on day 3 (reference value: 7.7 g); type: organism-based; conditions: in vivo

| Structure (SMILES) | Activity (Plasmodium berghei [1]) [%] | MST (Plasmodium berghei [2]) [days] | MST (Plasmodium berghei [4]) [days] | Activity (Plasmodium berghei [6]) [%] | MST (Plasmodium berghei [8]) [days] | Activity (Plasmodium berghei [9]) [%] | also measured |
| --- | --- | --- | --- | --- | --- | --- | --- |
| CC(=O)O/N=C(/C[C@H]1O[C@@H]2O[C@@]3(C)CC[C@H]4[C@H](C)CC[C@@H]([C@H]1C)[C@@]24OO3)[C@H]1O[C@@H]2O[C@@]3(C)CC[C@H]4[C@H](C)CC[C@@H]([C@H]1C)[C@@]24OO3 | >99.9 |  |  |  |  |  |  |
| C=CCO/N=C(/C[C@H]1O[C@@H]2O[C@@]3(C)CC[C@H]4[C@H](C)CC[C@@H]([C@H]1C)[C@@]24OO3)[C@H]1O[C@@H]2O[C@@]3(C)CC[C@H]4[C@H](C)CC[C@@H]([C@H]1C)[C@@]24OO3 | >99.9 | 41.3 | 49 | >99.9 | 40.3 | >99.9 | MST (Plasmodium berghei [3]): 46.8 days; Activity (Plasmodium berghei [5]): >99.9%; Activity (Plasmodium berghei [7]): >99%; MST (Plasmodium berghei [10]): 40.3 days |
| C[C@H]1[C@@H](/C(C[C@H]2O[C@@H]3O[C@@]4(C)CC[C@H]5[C@H](C)CC[C@@H]([C@H]2C)[C@@]35OO4)=N\O)O[C@@H]2O[C@@]3(C)CC[C@H]4[C@H](C)CC[C@@H]1[C@@]24OO3 | >99.9 |  |  |  | 52.5 |  |  |
| C[C@H]1[C@@H](/C(C[C@H]2O[C@@H]3O[C@@]4(C)CC[C@H]5[C@H](C)CC[C@@H]([C@H]2C)[C@@]35OO4)=N\OC(C)(C)C)O[C@@H]2O[C@@]3(C)CC[C@H]4[C@H](C)CC[C@@H]1[C@@]24OO3 |  |  |  |  |  | >99.9 |  |
| CO/N=C(\C[C@H]1O[C@@H]2O[C@@]3(C)CC[C@H]4[C@H](C)CC[C@@H]([C@H]1C)[C@@]24OO3)[C@H]1O[C@@H]2O[C@@]3(C)CC[C@H]4[C@H](C)CC[C@@H]([C@H]1C)[C@@]24OO3 |  |  | 37 |  |  | >99.9 |  |
| C[C@H]1[C@@H](/C(C[C@H]2O[C@@H]3O[C@@]4(C)CC[C@H]5[C@H](C)CC[C@@H]([C@H]2C)[C@@]35OO4)=N\OCC2CC2)O[C@@H]2O[C@@]3(C)CC[C@H]4[C@H](C)CC[C@@H]1[C@@]24OO3 |  |  | 41 |  |  | >99.9 |  |
| COP(=O)(OC)O/N=C(/C[C@H]1O[C@@H]2O[C@@]3(C)CC[C@H]4[C@H](C)CC[C@@H]([C@H]1C)[C@@]24OO3)[C@H]1O[C@@H]2O[C@@]3(C)CC[C@H]4[C@H](C)CC[C@@H]([C@H]1C)[C@@]24OO3 | >99.9 |  |  |  | 56 |  |  |
| CO[C@H]1O[C@@H]2O[C@@]3(C)CC[C@H]4[C@H](C)CC[C@@H]([C@H]1C)[C@@]24OO3 [ARTEMETHER] | >99.9 | 19 |  | >99.9 | 40 | >99.9 |  |
| C[C@H]1[C@@H](C(=O)C[C@H]2O[C@@H]3O[C@@]4(C)CC[C@H]5[C@H](C)CC[C@@H]([C@H]2C)[C@@]35OO4)O[C@@H]2O[C@@]3(C)CC[C@H]4[C@H](C)CC[C@@H]1[C@@]24OO3 | >99.9 |  |  |  |  |  |  |
| C#CCO/N=C(/C[C@H]1O[C@@H]2O[C@@]3(C)CC[C@H]4[C@H](C)CC[C@@H]([C@H]1C)[C@@]24OO3)[C@H]1O[C@@H]2O[C@@]3(C)CC[C@H]4[C@H](C)CC[C@@H]([C@H]1C)[C@@]24OO3 | >99.9 | 60 |  | >99.9 | 60 | >99.9 | MST (Plasmodium berghei [3]): 46.8 days; Activity (Mus musculus): 12 g; Activity (Plasmodium berghei [7]): >99.9% |
| CO/N=C(/C[C@H]1O[C@@H]2O[C@@]3(C)CC[C@H]4[C@H](C)CC[C@@H]([C@H]1C)[C@@]24OO3)[C@H]1O[C@@H]2O[C@@]3(C)CC[C@H]4[C@H](C)CC[C@@H]([C@H]1C)[C@@]24OO3 | >99.9 | 26.3 | 49 | >99.9 | 60 | >99.9 | MST (Plasmodium berghei [3]): 8.3 days; Activity (Mus musculus): 10.7 g; Activity (Plasmodium berghei [7]): 98% |
| CCOP(=O)(OCC)O/N=C(/C[C@H]1O[C@@H]2O[C@@]3(C)CC[C@H]4[C@H](C)CC[C@@H]([C@H]1C)[C@@]24OO3)[C@H]1O[C@@H]2O[C@@]3(C)CC[C@H]4[C@H](C)CC[C@@H]([C@H]1C)[C@@]24OO3 | >99.9 |  |  |  | 21.5 |  |  |
| C[C@H]1[C@@H](/C(C[C@H]2O[C@@H]3O[C@@]4(C)CC[C@H]5[C@H](C)CC[C@@H]([C@H]2C)[C@@]35OO4)=N\OC(=O)N(C)C)O[C@@H]2O[C@@]3(C)CC[C@H]4[C@H](C)CC[C@@H]1[C@@]24OO3 | >99.9 |  |  |  |  |  |  |
